Test results from ChEMBL document CHEMBL6177922, “Antibacterial activity of the structurally novel C-2 amine-substituted analogues based on quinoxaline” (RSC Med Chem, 2025).
Converted amounts (≈) assume the structure as drawn. The source made the active and inactive calls. No cut-off for these calls is given here.

What was measured:
Staphylococcus aureus [1] = experiment: Antibacterial activity against methicillin-resistant Staphylococcus aureus infected in Kunming mouse corneal infection model assessed as reduction in viable bacterial count at 6 mg/ml, TOP administered 3 times daily for 1 week; assay type: functional, organism-based; conditions: time 1.0 weeks
Method in brief: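 Corneal infection model: male and female Kunming mice (~20 g) immunosuppressed with daily i.p. cyclophosphamide for 3 days. Anesthetized with i.p. avertin (400 mg kg-1), corneas abraded and given 20 μL MRSA (6 × 10^7 CFU mL-1). From 24 h post-infection, treated by topical smear three times daily for one week. Controls: 5% glucose and 5% vancomycin. Six mice per group. Corneal viable counts measured.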

Staphylococcus aureus [2] = experiment: Antibacterial activity against drug sensitive Staphylococcus aureus RN4220 assessed as reduction in bacterial growth by broth microdilution method; assay type: functional
Method in brief: (§1)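 MICs were determined by standard twofold serial broth microdilution in lysogeny broth (LB) medium.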

Escherichia coli = experiment: Antibacterial activity against drug sensitive Escherichia coli DH5alpha assessed as reduction in bacterial growth by broth microdilution method; assay type: functional; method in brief: as §1
Staphylococcus aureus [3] = experiment: Antibacterial activity against methicillin-resistant Staphylococcus aureus USA300 assessed as reduction in bacterial growth by broth microdilution method; assay type: functional
Method in brief: (§2)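 Twofold serial dilution (microdilution) MIC in lysogeny broth (LB) medium against drug-resistant strains: MRSA USA300, vancomycin-resistant Enterococci, Klebsiella pneumoniae.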

Enterococcus = experiment: Antibacterial activity against vancomycin-resistant Enterococcus assessed as reduction in bacterial growth by broth microdilution method; assay type: functional; method in brief: as §2
Klebsiella pneumoniae = experiment: Antibacterial activity against drug-resistant Klebsiella pneumoniae assessed as reduction in bacterial growth by broth microdilution method; assay type: functional; method in brief: as §2
Pseudomonas aeruginosa = experiment: Antibacterial activity against drug sensitive Pseudomonas aeruginosa PAO1 assessed as reduction in bacterial growth by broth microdilution method; assay type: functional; method in brief: as §1
Bacillus subtilis = experiment: Antibacterial activity against drug sensitive Bacillus subtilis 168 assessed as reduction in bacterial growth by broth microdilution method; assay type: functional; method in brief: as §1
MCF7 = experiment: Cytotoxicity against human MCF7 cells assessed as inhibition of cell growth incubated for 24 hrs by MTT assay; assay type: functional, cell-based; conditions: MCF7, 24 h
Method in brief: (§3)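 MTT assay with 24 h exposure of cells to the samples. IC50 is the concentration giving 50% growth inhibition, reported as mean ± S.D. of three independent experiments.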

[4] = Cytotoxicity against human HEK293 cells assessed as inhibition of cell growth incubated for 24 hrs by MTT assay; assay type: toxicity, cell-based; method in brief: as §3
[5] = Cytotoxicity against human HK-2 cells assessed as inhibition of cell growth incubated for 24 hrs by MTT assay; assay type: toxicity, cell-based; method in brief: as §3
Staphylococcus aureus [6] = experiment: Bactericidal activity against methicillin-resistant Staphylococcus aureus assessed as inhibition of bacterial growth at 2 times MIC incubated for 24 hrs by time kill assay; assay type: functional, organism-based
Method in brief: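 Time-kill: MRSA grown 24 h at 37 °C, adjusted to ~2 × 10^6 CFU mL-1, exposed at 2× or 3× MIC with shaking at 37 °C. Aliquots taken at 0.5–13 h, serially diluted 10-fold in PBS, plated on Mueller–Hinton agar, counted after 24 h at 37 °C. Duplicate.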

CN[C@H](CC(C)C)C(=O)N[C@H]1C(=O)N[C@@H](CC(N)=O)C(=O)N[C@H]2C(=O)N[C@H]3C(=O)N[C@H](C(=O)N[C@H](C(=O)O)c4cc(O)cc(O)c4-c4cc3ccc4O)[C@H](O)c3ccc(c(Cl)c3)Oc3cc2cc(c3O[C@@H]2O[C@H](CO)[C@@H](O)[C@H](O)[C@H]2O[C@H]2C[C@](C)(N)[C@H](O)[C@H](C)O2)Oc2ccc(cc2Cl)[C@H]1O
Activity (Staphylococcus aureus [1]): Active

NC[C@H]1O[C@H](O[C@H]2[C@H](O)[C@@H](O[C@H]3O[C@H](CO)[C@@H](O)[C@H](N)[C@H]3O)[C@H](N)C[C@@H]2N)[C@H](O)[C@@H](O)[C@@H]1O [KANAMYCIN]
MIC (Staphylococcus aureus [2]): 1 µg/mL (≈ 2.06 µM)
MIC (Escherichia coli): 1 µg/mL (≈ 2.06 µM)
MIC (Staphylococcus aureus [3]): 1 µg/mL (≈ 2.06 µM)
MIC (Enterococcus): 8 µg/mL (≈ 16.5 µM)
MIC (Klebsiella pneumoniae): 4 µg/mL (≈ 8.26 µM)
MIC (Pseudomonas aeruginosa): 4 µg/mL (≈ 8.26 µM)
MIC (Bacillus subtilis): 0.5 µg/mL (≈ 1.03 µM)

Nc1nc2ccccc2nc1NCCc1ccc(Cl)c(Cl)c1
MIC (Staphylococcus aureus [2]): > 128 µg/mL
MIC (Escherichia coli): > 128 µg/mL
MIC (Staphylococcus aureus [3]): > 128 µg/mL
MIC (Enterococcus): > 128 µg/mL
MIC (Klebsiella pneumoniae): > 128 µg/mL
MIC (Pseudomonas aeruginosa): > 128 µg/mL
MIC (Bacillus subtilis): > 128 µg/mL

Nc1nc2ccccc2nc1NCCCc1ccccc1
MIC (Staphylococcus aureus [2]): 32 µg/mL (≈ 115 µM)
MIC (Escherichia coli): 128 µg/mL (≈ 460 µM)
MIC (Staphylococcus aureus [3]): 128 µg/mL (≈ 460 µM)
MIC (Enterococcus): 128 µg/mL (≈ 460 µM)
MIC (Klebsiella pneumoniae): 128 µg/mL (≈ 460 µM)
MIC (Pseudomonas aeruginosa): > 128 µg/mL
IC50 (MCF7): 68.7 µg/mL (≈ 247 µM)
MIC (Bacillus subtilis): 64 µg/mL (≈ 230 µM)
IC50 at 24 h [4]: 126 µg/mL (≈ 451 µM)
IC50 at 24 h [5]: 141 µg/mL (≈ 506 µM)

COc1ccc(CCNc2nc3ccccc3nc2N)cc1
MIC (Staphylococcus aureus [2]): 16 µg/mL (≈ 54.4 µM)
MIC (Escherichia coli): 32 µg/mL (≈ 109 µM)
MIC (Staphylococcus aureus [3]): 16 µg/mL (≈ 54.4 µM)
MIC (Enterococcus): > 128 µg/mL
MIC (Klebsiella pneumoniae): 64 µg/mL (≈ 217 µM)
MIC (Pseudomonas aeruginosa): 128 µg/mL (≈ 435 µM)
IC50 (MCF7): 71.5 µg/mL (≈ 243 µM)
MIC (Bacillus subtilis): 16 µg/mL (≈ 54.4 µM)
IC50 at 24 h [4]: 129 µg/mL (≈ 437 µM)
IC50 at 24 h [5]: 139 µg/mL (≈ 471 µM)

Nc1nc2ccccc2nc1NCCc1ccc(Br)cc1
MIC (Staphylococcus aureus [2]): 64 µg/mL (≈ 186 µM)
MIC (Escherichia coli): 128 µg/mL (≈ 373 µM)
MIC (Staphylococcus aureus [3]): > 128 µg/mL
MIC (Enterococcus): > 128 µg/mL
MIC (Klebsiella pneumoniae): > 128 µg/mL
MIC (Pseudomonas aeruginosa): 128 µg/mL (≈ 373 µM)
MIC (Bacillus subtilis): 64 µg/mL (≈ 186 µM)

Nc1nc2ccccc2nc1NCCC1CCCCC1
MIC (Staphylococcus aureus [2]): 128 µg/mL (≈ 473 µM)
MIC (Escherichia coli): > 128 µg/mL
MIC (Staphylococcus aureus [3]): 128 µg/mL (≈ 473 µM)
MIC (Enterococcus): > 128 µg/mL
MIC (Klebsiella pneumoniae): > 128 µg/mL
MIC (Pseudomonas aeruginosa): 128 µg/mL (≈ 473 µM)
MIC (Bacillus subtilis): > 128 µg/mL

Nc1nc2ccccc2nc1NCCC1=CCCCC1
MIC (Staphylococcus aureus [2]): 64 µg/mL (≈ 238 µM)
MIC (Escherichia coli): > 128 µg/mL
MIC (Staphylococcus aureus [3]): > 128 µg/mL
MIC (Enterococcus): > 128 µg/mL
MIC (Klebsiella pneumoniae): > 128 µg/mL
MIC (Pseudomonas aeruginosa): > 128 µg/mL
MIC (Bacillus subtilis): 128 µg/mL (≈ 477 µM)

Nc1nc2ccccc2nc1NCCc1ccccc1F
MIC (Staphylococcus aureus [2]): 64 µg/mL (≈ 227 µM)
MIC (Escherichia coli): 128 µg/mL (≈ 453 µM)
MIC (Staphylococcus aureus [3]): 128 µg/mL (≈ 453 µM)
MIC (Enterococcus): 128 µg/mL (≈ 453 µM)
MIC (Klebsiella pneumoniae): > 128 µg/mL
MIC (Pseudomonas aeruginosa): 128 µg/mL (≈ 453 µM)
MIC (Bacillus subtilis): 128 µg/mL (≈ 453 µM)

CCNc1nc2ccccc2nc1N
MIC (Staphylococcus aureus [2]): 128 µg/mL (≈ 680 µM)
MIC (Escherichia coli): > 128 µg/mL
MIC (Staphylococcus aureus [3]): > 128 µg/mL
MIC (Enterococcus): 128 µg/mL (≈ 680 µM)
MIC (Klebsiella pneumoniae): > 128 µg/mL
MIC (Pseudomonas aeruginosa): 128 µg/mL (≈ 680 µM)
MIC (Bacillus subtilis): 128 µg/mL (≈ 680 µM)

CNc1nc2ccccc2nc1N
MIC (Staphylococcus aureus [2]): 128 µg/mL (≈ 735 µM)
MIC (Escherichia coli): 128 µg/mL (≈ 735 µM)
MIC (Staphylococcus aureus [3]): > 128 µg/mL
MIC (Enterococcus): > 128 µg/mL
MIC (Klebsiella pneumoniae): > 128 µg/mL
MIC (Pseudomonas aeruginosa): 128 µg/mL (≈ 735 µM)
MIC (Bacillus subtilis): 64 µg/mL (≈ 367 µM)

Nc1nc2ccccc2nc1NCCc1ccccc1
MIC (Staphylococcus aureus [2]): 32 µg/mL (≈ 121 µM)
MIC (Escherichia coli): 128 µg/mL (≈ 484 µM)
MIC (Staphylococcus aureus [3]): > 128 µg/mL
MIC (Enterococcus): > 128 µg/mL
MIC (Klebsiella pneumoniae): > 128 µg/mL
MIC (Pseudomonas aeruginosa): 128 µg/mL (≈ 484 µM)
IC50 (MCF7): 72.3 µg/mL (≈ 274 µM)
MIC (Bacillus subtilis): 64 µg/mL (≈ 242 µM)
IC50 at 24 h [4]: 123 µg/mL (≈ 467 µM)
IC50 at 24 h [5]: 130 µg/mL (≈ 493 µM)

COc1cccc(CCNc2nc3ccccc3nc2N)c1
MIC (Staphylococcus aureus [2]): 8 µg/mL (≈ 27.2 µM)
MIC (Escherichia coli): 16 µg/mL (≈ 54.4 µM)
MIC (Staphylococcus aureus [3]): 16 µg/mL (≈ 54.4 µM)
MIC (Enterococcus): 128 µg/mL (≈ 435 µM)
MIC (Klebsiella pneumoniae): 64 µg/mL (≈ 217 µM)
MIC (Pseudomonas aeruginosa): 64 µg/mL (≈ 217 µM)
IC50 (MCF7): 74.7 µg/mL (≈ 254 µM)
MIC (Bacillus subtilis): 32 µg/mL (≈ 109 µM)
IC50 at 24 h [4]: 130 µg/mL (≈ 443 µM)
IC50 at 24 h [5]: 142 µg/mL (≈ 483 µM)

Nc1nc2ccccc2nc1NCc1ccc2ccccc2c1
MIC (Staphylococcus aureus [2]): 32 µg/mL (≈ 107 µM)
MIC (Escherichia coli): 64 µg/mL (≈ 213 µM)
MIC (Staphylococcus aureus [3]): 64 µg/mL (≈ 213 µM)
MIC (Enterococcus): > 128 µg/mL
MIC (Klebsiella pneumoniae): > 128 µg/mL
MIC (Pseudomonas aeruginosa): > 128 µg/mL
IC50 (MCF7): 69.7 µg/mL (≈ 232 µM)
MIC (Bacillus subtilis): 32 µg/mL (≈ 107 µM)
IC50 at 24 h [4]: 131 µg/mL (≈ 435 µM)
IC50 at 24 h [5]: 147 µg/mL (≈ 488 µM)

Nc1nc2ccccc2nc1NCCc1ccc(F)cc1
MIC (Staphylococcus aureus [2]): 64 µg/mL (≈ 227 µM)
MIC (Escherichia coli): 128 µg/mL (≈ 453 µM)
MIC (Staphylococcus aureus [3]): > 128 µg/mL
MIC (Enterococcus): 128 µg/mL (≈ 453 µM)
MIC (Klebsiella pneumoniae): 128 µg/mL (≈ 453 µM)
MIC (Pseudomonas aeruginosa): > 128 µg/mL
MIC (Bacillus subtilis): 64 µg/mL (≈ 227 µM)

CCn1cc(C(=O)O)c(=O)c2cc(F)c(N3CCNCC3)cc21
Activity (Staphylococcus aureus [6]): Active

O=c1[nH]cc(F)c(=O)[nH]1 [FLUOROURACIL]
IC50 (MCF7): 0.85 µg/mL (≈ 6.53 µM)

Cc1ccc(CCNc2nc3ccccc3nc2N)cc1
MIC (Staphylococcus aureus [2]): 16 µg/mL (≈ 57.5 µM)
MIC (Escherichia coli): 32 µg/mL (≈ 115 µM)
MIC (Staphylococcus aureus [3]): 32 µg/mL (≈ 115 µM)
MIC (Enterococcus): > 128 µg/mL
MIC (Klebsiella pneumoniae): 64 µg/mL (≈ 230 µM)
MIC (Pseudomonas aeruginosa): 64 µg/mL (≈ 230 µM)
IC50 (MCF7): 70.9 µg/mL (≈ 255 µM)
MIC (Bacillus subtilis): 32 µg/mL (≈ 115 µM)
IC50 at 24 h [4]: 136 µg/mL (≈ 487 µM)
IC50 at 24 h [5]: 150 µg/mL (≈ 538 µM)

Nc1nc2ccccc2nc1NCCc1ccccc1Br
MIC (Staphylococcus aureus [2]): 128 µg/mL (≈ 373 µM)
MIC (Escherichia coli): > 128 µg/mL
MIC (Staphylococcus aureus [3]): 128 µg/mL (≈ 373 µM)
MIC (Enterococcus): 128 µg/mL (≈ 373 µM)
MIC (Klebsiella pneumoniae): 64 µg/mL (≈ 186 µM)
MIC (Pseudomonas aeruginosa): 128 µg/mL (≈ 373 µM)
MIC (Bacillus subtilis): 64 µg/mL (≈ 186 µM)
